According to ChEMBL document CHEMBL5357032, “In Vitro Antimalarial Activity of Trichothecenes against Liver and Blood Stages of Plasmodium Species” (J Nat Prod, 2024):

Assays:
[1] = Selectivity index, ratio of CC50 for primary human hepatocytes to EC50 for liver stage Plasmodium vivax schizont infected in human hepatocytes; assay type: toxicity, cell-based; settings: read-out: Ratio CC50/EC50
[2] = Selectivity index, ratio of CC50 for primary human hepatocytes to EC50 for liver stage Plasmodium vivax hypnozoite infected in human hepatocytes; assay type: toxicity, cell-based; settings: read-out: Ratio CC50/EC50
[3] = Cytotoxicity against human primary hepatocytes; assay type: toxicity, cell-based, Hepatocyte
In short: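 Host primary human hepatocytes (18 000 per collagen-coated well) in the P. vivax liver-stage radical-cure cultures. Compound given days 5–7 post-infection from a 12-point 1:3 dilution series; fixed at day 12 and imaged by high-content imaging. 0.1% DMSO negative control. CC50 fitted per run from duplicate wells; two independent experiments.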

Plasmodium falciparum = test: Antimalarial activity against asexual blood stage Plasmodium falciparum W2 incubated for 72 hrs by Hoechst 33342 staining based assay; assay type: functional, organism-based
In short: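 P. falciparum W2 ring stages plated at 2% parasitemia and 0.75% hematocrit. Cells allowed to settle, then dosed by pin transfer from a 12-point 1:3 dilution series made from 1000× DMSO stocks. Artemisinin was the positive control and 0.1% v/v DMSO the negative. After 72 h: fixed, Hoechst 33342 DNA stain, high-content imaging. EC50 fitted per run from duplicate wells; three independent experiments.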

[4] = Cytotoxicity against human HepG2 cells incubated for 72 hrs by Hoechst 33342 staining based assay; assay type: toxicity, cell-based
In short: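 HepG2 cells, 2000 per collagen-coated well, treated the following day by pin transfer from a 12-point 1:3 dilution series (1000× DMSO stocks). Puromycin positive control; 0.1% v/v DMSO negative. After 72 h: fixed, Hoechst 33342 nuclear stain, high-content imaging. CC50 fitted per run from duplicate wells; three independent experiments.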

[5] = Selectivity index, ratio of CC50 for human HepG2 cells to EC50 for asexual blood stage Plasmodium falciparum W2; assay type: toxicity; settings: read-out: Ratio CC50/EC50
Plasmodium vivax [6] = test: Antimalarial activity against liver stage Plasmodium vivax schizont infected in human hepatocytes preincubated for 5 to 10 days followed by compound addition and measured after 12 days post infection by immunofluorescence staining based assay; assay type: functional, organism-based; settings: hepatocyte
In short: (§1)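 Primary human hepatocytes seeded at 18 000 per collagen-coated well. Two days later, infected with sporozoites from mosquitoes fed P. vivax patient blood (Cambodia) 18 days earlier; a different isolate was used per experiment. Radical-cure mode: treated days 5–7 post-infection. Day 12: fixed, anti-PvUIS4 immunofluorescence, high-content imaging. Nigericin and 0.1% DMSO controls. Duplicate wells; two independent experiments.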

Plasmodium vivax [7] = test: Antimalarial activity against liver stage Plasmodium vivax hypnozoite infected in human hepatocytes preincubated for 5 to 10 days followed by compound addition and measured after 12 days post infection by immunofluorescence staining based assay; assay type: functional, organism-based; settings: hepatocyte; in short: as §1

| SMILES | selectivity ratio [1] | selectivity ratio [2] | CC50 ([3]; read-out: pCC50 (converted)) | EC50 (Plasmodium falciparum) | pEC50 (Plasmodium falciparum) | CC50 at 72 h ([4]; read-out: CC50) | CC50 at 72 h ([4]; read-out: pCC50 (converted)) | selectivity ratio [5] | EC50 (Plasmodium vivax [6]) | pEC50 (Plasmodium vivax [6]) | EC50 (Plasmodium vivax [7]) | pEC50 (Plasmodium vivax [7]) | CC50 ([3]; read-out: CC50) |
| --- | --- | --- | --- | --- | --- | --- | --- | --- | --- | --- | --- | --- | --- |
| COc1ccc(C[C@H](N)C(=O)N[C@H]2[C@@H](O)[C@H](n3cnc4c(N(C)C)ncnc43)O[C@@H]2CO)cc1 [PUROMYCIN] | < 1 | 2.25 |  |  |  |  |  |  |  |  |  |  |  |
| CO[C@@H]1C[C@@H](C[C@H]2CC[C@H](C)[C@H]([C@@H](C)C(=O)O)O2)O[C@]2(O[C@](C)([C@H]3CC[C@@](C)([C@@H]4O[C@@H]([C@H]5O[C@@](O)(CO)[C@H](C)C[C@@H]5C)C[C@@H]4C)O3)C[C@H]2C)[C@@H]1C [NIGERICIN] | > 38.9 | > 16.3 | 200 nM |  |  |  |  |  |  |  |  |  |  |
| CC1=CC[C@@]23COC(=O)[C@@H](O)[C@H](C)CCOC(=O)/C=C/C=C\C(=O)O[C@@H]4C[C@@H](O[C@@H]2C1)[C@@]1(CO1)[C@]43C | 77.7 | 10.1 | 316 nM | 0.45 nM | 9.35 | 3.55 nM | 3.55 nM | 7.95 | 4.07 nM | 8.39 | 30.9 nM | 7.51 | 316 nM |
| CC1=C[C@H]2O[C@@H]3C[C@@H](O)[C@](C)([C@@]2(CO)CC1)[C@@]31CO1 |  |  |  | > 4370 nM | < 5.36 |  |  |  | > 10000 nM | < 5 | > 3310 nM | < 5.48 |  |
| CC(=O)OC[C@]12CCC(C)=C[C@H]1O[C@@H]1[C@H](O)[C@@H](OC(C)=O)[C@@]2(C)[C@]12CO2 (single isomer, unassigned) | 28.7 | 10.7 |  |  | 8.21 |  |  | 4.43 |  | 7.87 |  | 7.44 |  |
